The test system of test [1] is Enterococcus faecium. Put plainly: Antibacterial activity against sensitive Streptococcus faecium ATCC 8043 assessed as reduction in growth in presence of 0.002 ug/ml folic acid. In kind it is functional, organism-based. The method, boiled down:
(§1)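 Folate-requiring strains in the medium of the earlier assay method. Folic acid was 0.002 μg/ml for S. faecium and 0.001 μg/ml for L. casei. Turbidity read on a Klett-Summerson colorimeter. IC50 is the micromolar concentration reducing growth to 50% of control. Top concentration was 1000 μg/ml, or 100 μg/ml if supply was limited.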

Test [2] concerns Lacticaseibacillus casei. Put plainly: Antibacterial activity against sensitive Lactobacillus casei ATCC 7469 assessed as reduction in growth in presence of 0.001 ug/ml folic acid. In kind it is functional, organism-based. The method, boiled down: as §1
The nature of test [3]: Antibacterial activity against chlorguanide triazine-resistant Pediococcus cerevisiae ATCC 808 assessed as reduction in growth. In kind it is functional. The method, boiled down: (§2)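 Folate-requiring strains grown in medium with folic acid, 0.002 µg/ml for S. faecium and 0.001 µg/ml for L. casei; P. cerevisiae given folinic acid, 0.001 µg/ml. Resistant substrains came from serial transfer in rising chlorguanide triazine, and the most resistant were used. Compounds tested up to 1000 µg/ml, or 100 µg/ml when supply was limited. Growth read as Klett turbidity; IC50 is the µM concentration giving 50% growth inhibition.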

In test [4] the test system is Enterococcus faecium. The experiment in a line: Antibacterial activity against chlorguanide triazine-resistant Streptococcus faecium ATCC 8043 assessed as reduction in growth. In kind it is functional, organism-based. The method, boiled down:
as §2

The subject of test [5] is Plasmodium berghei. The experiment in a line: Antimalarial activity against Plasmodium berghei infected in sc dosed mouse assessed as active dose required to increase of 100% in mean survival time. In kind it is functional. The conditions noted are these: read-out: MED. The method, boiled down:
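Mice received a standard blood-induced P. berghei inoculum and were then treated with one subcutaneous dose of compound suspended in peanut oil. The minimum active dose is the lowest dose that raised mean survival time by 100%.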

Test [6] concerns Lacticaseibacillus casei. Put plainly: Antibacterial activity against sensitive Lactobacillus casei ATCC 7469 assessed as reduction. In kind it is functional, organism-based. Put shortly:
as §2

In test [7] the test system is Pediococcus. Put plainly: Antibacterial activity against sensitive Pediococcus cerevisiae ATCC 808 assessed as reduction in growth in presence of 0.001 ug/ml folinic acid. It is filed as functional. The method, boiled down: (§3)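 P. cerevisiae grown with folinic acid at 0.001 μg/ml in the earlier-described medium. Turbidity read on a Klett-Summerson colorimeter. IC50 is the micromolar concentration reducing growth to 50% of control. Top concentration was 1000 μg/ml, or 100 μg/ml when supply was limited.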

In test [8] the test system is Plasmodium berghei. Put plainly: Antimalarial activity against Plasmodium berghei infected in sc dosed mouse assessed as dose required to survivors for period of 60 days. It is filed as functional. Put shortly:
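Mice infected with a blood-induced P. berghei inoculum were given one subcutaneous dose in peanut oil. Survivors at 60 days counted as cured. The minimum curative dose is the lowest dose that cured any mouse.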

The test system of test [9] is Pediococcus. The experiment in a line: Fold increase in resistance, ratio of IC50 for chlorguanide triazine-resistant Pediococcus cerevisiae ATCC 808 to IC50 for sensitive Pediococcus cerevisiae ATCC 808. In kind it is functional. Put shortly: (§4)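 Resistant substrains were made by serial transfer in rising concentrations of cycloguanil, and the most resistant isolate of each organism was used. Both strains were assayed turbidimetrically under identical conditions. FIR = IC50 of the resistant strain divided by IC50 of the sensitive parent.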

For test [10], the system named is Enterococcus faecium. Put plainly: Antibacterial activity against sensitive Streptococcus faecium ATCC 8043 assessed as reduction in growth. In kind it is functional, organism-based. The method, boiled down:
as §2

The test system of test [11] is Enterococcus faecium. The experiment in a line: Fold increase in resistance, ratio of IC50 for chlorguanide triazine-resistant Streptococcus faecium ATCC 8043 to IC50 for sensitive Streptococcus faecium ATCC 8043. In kind it is functional. Put shortly: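 Resistant S. faecium substrain raised by serial transfer in increasing chlorguanide triazine. IC50 (µM, 50% growth inhibition by turbidity) was found for resistant and parent strains in folic acid (0.002 µg/ml) medium. Fold increase taken as IC50 resistant / IC50 sensitive.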

In test [12] the test system is Lacticaseibacillus casei. Put plainly: Fold increase in resistance, ratio of IC50 for chlorguanide triazine-resistant Lactobacillus casei ATCC 7469 to IC50 for sensitive Lactobacillus casei ATCC 7469. It is filed as functional. The method, boiled down: as §4
The test system of test [13] is Lacticaseibacillus casei. The experiment in a line: Antibacterial activity against chlorguanide triazine-resistant Lactobacillus casei ATCC 7469 assessed as reduction in growth in presence of 0.001 ug/ml folic acid. In kind it is functional, organism-based. Put shortly:
as §2

The nature of test [14]: Antibacterial activity against sensitive Pediococcus cerevisiae ATCC 808 assessed as reduction. It is filed as functional. Put shortly:
as §3

Test [15] has as its system Lacticaseibacillus casei. Put plainly: Antibacterial activity against chlorguanide triazine-resistant Lactobacillus casei ATCC 7469 assessed as reduction in growth. It is filed as functional, organism-based. Put shortly: as §2
Test [16] concerns Enterococcus faecium. Put plainly: Antibacterial activity against chlorguanide triazine-resistant Streptococcus faecium ATCC 8043 assessed as reduction in growth in presence of 0.002 ug/ml folic acid. It is filed as functional, organism-based. Put shortly:
as §2

In test [17] the test system is Pediococcus. The experiment in a line: Antibacterial activity against chlorguanide triazine-resistant Pediococcus cerevisiae ATCC 808 assessed as reduction in growth in presence of 0.001 ug/ml folinic acid. It is filed as functional. The method, boiled down:
as §2

In test [18] the test system is Escherichia coli. Put plainly: Antibacterial activity against sensitive Escherichia coli ATCC 10536 assessed as reduction in growth. It is filed as functional, organism-based. The method, boiled down:
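Growth inhibition in Sahyun et al. medium plus 0.6% acid-hydrolyzed casein. Growth read as turbidity on a Klett-Summerson photoelectric colorimeter. IC50 is the micromolar concentration giving 50% growth inhibition. Top concentration was 1000 μg/ml, or 100 μg/ml when compound was limited.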

What is called pIC50 is the negative decadic logarithm of the IC50, by convention in mol/L.

Structures are written as SMILES. pIC50: −log10 of the molar value. Calls of active or inactive are those of the source. The calls are words filed in the database; no cut-off is given here.

In the case of `CC(CNc1nc(Nc2ccc(Cl)c(Cl)c2)nc(C(Cl)(Cl)Cl)n1)N(C)C` (stereo unspecified), the inhibition result in [1], in test [2], in test [7], in test [13], in [16] and in [17] was “Active” each time. Besides, the negative-log IC50 (pIC50) in [3] is 5.12; in test [4] it was 4.84; in test [6], 5.24; in test [10], 4.85; in test [14], 5.23; in test [15], 5.31. Further, in test [5], the minimal effective dose was 80 mg/kg. Further, the MCD in [8] was determined as 160 mg/kg. The “Ratio IC50” value is given as 1 in test [9], 1 in [11] and 0.9 in [12].

Take `O=C1C(O)=C(CCCCCCCCC2CCCCC2)C(=O)c2ccccc21` [MENOCTONE]: the inhibition result in test [1], in [2], in [7], in test [13], in test [16] and in test [17] was “Active” each time. The negative logarithm of the IC50 (pIC50) in [18] is < 2.57; in [3] it was 3.24; in [4], 3.40; in test [6], 4.21; in test [10], 3.39; in [14] it was 3.00. For the same compound, in [15], the negative-log IC50 (pIC50) is 4.72. In test [5], the minimal effective dose was 40 mg/kg. In test [8], the MCD worked out at 160 mg/kg. The “Ratio IC50” value in [9] turned out to be 0.6; in test [11], 1; in test [12] it was 0.3.

In the case of `CC1(C)N=C(N)N=C(N)N1c1ccc(Cl)cc1` [CYCLOGUANIL], the inhibition entry in test [1], in test [2], in test [7], in test [13], in test [16] and in test [17] was “inactive” each time. Besides, the negative logarithm of the IC50 (pIC50) was < 2.46 in [18]; 3.05 in test [3]; 2.48 in test [4]; 4.79 in test [6]; 7.77 in test [10]; 4.46 in test [14]. Further, the pIC50 in test [15] is 2.62. In addition, the minimal effective dose in [5] was 20 mg/kg. Moreover, the MCD in [8] worked out at 40 mg/kg. Also, the “Ratio IC50” value stood at 26 in test [9], 194000 in test [11] and 147 in test [12].

With `N=C(N)NC(=O)Nc1ccc([N+](=O)[O-])cc1`, the inhibition result in test [1], in test [2], in [7], in test [13], in test [16] and in [17] was “Active” in each case. The pIC50 is < 2.35 in test [18]; 3.71 in test [3]; 2.60 in [4]; 3.80 in [6]; 2.89 in test [10]; 4.08 in test [14]. In addition, in [15], the pIC50 is 2.74. For the same compound, the minimal effective dose in [5] was determined as 640 mg/kg. Moreover, the MCD in test [8] was found to be 640 mg/kg. Besides, the “Ratio IC50” value in test [9] was found to be 2; in [11], 2; in test [12], 12.

For the origin of these results see ChEMBL document CHEMBL3272032, “Antifolate studies. Activities of 40 potential antimalarial compounds against sensitive and chlorguanide triazine resistant strains of folate-requiring bacteria and Escherichia coli” (J Med Chem, 1977).
